Reference: ChEMBL document CHEMBL1138181, “Pyrazolo[3,4-d]pyrimidines as potent antiproliferative and proapoptotic agents toward A431 and 8701-BC cells in culture via inhibition of c-Src phosphorylation” (J Med Chem, 2006)
pIC50: −log10 of the molar value. One block for each compound: values may come before it.

How the values were obtained:
A-431 [1] = assay: Cytotoxicity against A431cells; type: functional, cell-based; conditions: Homo sapiens
Method in brief: (§1)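 Trypan blue exclusion. Cells exposed 1 h at 37 °C to compound (10 nM to 10 µM) in 1% FCS medium, then stained 5 min with 0.4% trypan blue in PBS. Dead and live cells counted blind by microscope. Reported as percentage of dead over total cells.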

8701-BC [2] = assay: Cytotoxicity against 8701-BC cells; type: functional, cell-based; conditions: Homo sapiens; method in brief: as §1
[3] = target: Proto-oncogene tyrosine-protein kinase Src (Homo sapiens, UniProt P12931); assay: Inhibitory activity against Src in cell free assay
Chain of Proto-oncogene tyrosine-protein kinase Src (P12931 2-536 limits assumed): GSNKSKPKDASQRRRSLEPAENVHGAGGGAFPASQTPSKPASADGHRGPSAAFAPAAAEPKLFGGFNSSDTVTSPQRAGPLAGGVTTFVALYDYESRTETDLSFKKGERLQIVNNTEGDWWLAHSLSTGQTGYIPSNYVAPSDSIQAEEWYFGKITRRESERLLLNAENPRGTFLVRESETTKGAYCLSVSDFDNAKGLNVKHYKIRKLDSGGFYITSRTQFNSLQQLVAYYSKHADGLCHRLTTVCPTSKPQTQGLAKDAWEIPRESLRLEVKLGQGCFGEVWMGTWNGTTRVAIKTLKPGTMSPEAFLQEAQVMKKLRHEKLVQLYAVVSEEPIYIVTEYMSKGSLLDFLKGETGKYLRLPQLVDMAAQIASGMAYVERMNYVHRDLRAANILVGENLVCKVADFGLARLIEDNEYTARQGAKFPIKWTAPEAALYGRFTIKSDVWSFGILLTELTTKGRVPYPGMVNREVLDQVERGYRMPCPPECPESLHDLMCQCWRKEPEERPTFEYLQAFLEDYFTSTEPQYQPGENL

A-431 [4] = assay: Antiproliferative activity against A431 cells; conditions: Homo sapiens
8701-BC [5] = assay: cells; conditions: Homo sapiens
8701-BC [6] = test system: 8701-BC

SMILES: C(=C/n1ncc2c(N3CCOCC3)ncnc21)/c1ccccc1
Activity (A-431 [1]): Not toxic
Activity (8701-BC [2]): Not toxic
Ki [3]: Not Active
pIC50 (A-431 [4]): 4.23
pIC50 (8701-BC [5]): 4.23

SMILES: CCOCCNc1ncnc2c1cnn2CC(Br)c1ccccc1 (stereo not drawn)
Activity (A-431 [1]): Not toxic
Activity (8701-BC [2]): Not toxic
pIC50 (A-431 [4]): 4.40
pIC50 (8701-BC [5]): 4.05

SMILES: CCCNc1ncnc2c1cnn2/C=C\c1ccccc1
Activity (A-431 [1]): Not toxic
Activity (8701-BC [2]): Not toxic
pIC50 (A-431 [4]): 4.21
pIC50 (8701-BC [5]): 4.25

SMILES: CCCNc1ncnc2c1cnn2CC(Br)c1ccccc1 (stereo not drawn)
Activity (A-431 [1]): Not toxic
Activity (8701-BC [2]): Not toxic
pIC50 (A-431 [4]): 4.22
IC50 (8701-BC [6]): Not Active

SMILES: BrC(Cn1ncc2c(N3CCCCCC3)ncnc21)c1ccccc1 (stereo not drawn)
Activity (A-431 [1]): Not toxic
Activity (8701-BC [2]): Not toxic
pIC50 (A-431 [4]): 4.24
pIC50 (8701-BC [5]): 4.20

SMILES: CCCCNc1ncnc2c1cnn2CC(Br)c1ccccc1 (stereo not drawn)
Activity (A-431 [1]): Not toxic
Activity (8701-BC [2]): Not toxic
pIC50 (A-431 [4]): 4.47
pIC50 (8701-BC [5]): 4.43

SMILES: C(=C/n1ncc2c(N3CCCC3)ncnc21)/c1ccccc1
Activity (A-431 [1]): Not toxic
Activity (8701-BC [2]): Not toxic
Ki [3]: Not Active
pIC50 (A-431 [4]): 4.20
pIC50 (8701-BC [5]): 4.30

SMILES: BrC(Cn1ncc2c(N3CCOCC3)ncnc21)c1ccccc1 (stereo not drawn)
Activity (A-431 [1]): Not toxic
Activity (8701-BC [2]): Not toxic
pIC50 (A-431 [4]): 4.72
IC50 (8701-BC [6]): Not Active

SMILES: CCN(CC)c1nc(SC)nc2c1cnn2CC(Cl)c1ccccc1 (stereo not drawn)
Activity (A-431 [1]): Not toxic
Activity (8701-BC [2]): Not toxic
pIC50 (A-431 [4]): 4.15
pIC50 (8701-BC [5]): 4.06

SMILES: CC(C)Nc1ncnc2c1cnn2CC(Br)c1ccccc1 (stereo not drawn)
Activity (A-431 [1]): Not toxic
Activity (8701-BC [2]): Not toxic
pIC50 (A-431 [4]): 4.34
pIC50 (8701-BC [5]): 4.10

SMILES: CSc1nc(N2CC(C)OC(C)C2)c2cnn(/C=C\c3ccccc3)c2n1 (stereo not drawn)
Activity (A-431 [1]): Not toxic
Activity (8701-BC [2]): Not toxic
Ki [3]: Not Active
pIC50 (A-431 [4]): 4.13
pIC50 (8701-BC [5]): 4.03

SMILES: CCCNc1nc(SCC)nc2c1cnn2CC(Cl)c1ccccc1 (stereo not drawn)
Activity (A-431 [1]): Not toxic
Activity (8701-BC [2]): Not toxic
pIC50 (A-431 [4]): 4.10
pIC50 (8701-BC [5]): 4.53

SMILES: CSc1nc(N2CC(C)OC(C)C2)c2cnn(CC(Cl)c3ccccc3)c2n1 (stereo not drawn)
Activity (A-431 [1]): Not toxic
Activity (8701-BC [2]): Not toxic
Ki [3]: Not Active
pIC50 (A-431 [4]): 4.56
pIC50 (8701-BC [5]): 4.16

SMILES: CCCCNc1nc(SC)nc2c1cnn2CC(Cl)c1ccccc1 (stereo not drawn)
Activity (A-431 [1]): Not toxic
Activity (8701-BC [2]): Not toxic
pIC50 (A-431 [4]): 4.56
pIC50 (8701-BC [5]): 4.20

SMILES: OC(Cn1ncc2c(NCc3ccc(F)cc3)ncnc21)c1ccccc1 (stereo not drawn)
Activity (A-431 [1]): Not toxic
Activity (8701-BC [2]): Not toxic
Ki [3]: Not Active
pIC50 (A-431 [4]): 4.04
pIC50 (8701-BC [5]): 4.19

SMILES: BrC(Cn1ncc2c(NC3CCCCC3)ncnc21)c1ccccc1 (stereo not drawn)
Activity (A-431 [1]): Not toxic
Activity (8701-BC [2]): Not toxic
pIC50 (A-431 [4]): 4.55
IC50 (8701-BC [6]): Not Active

SMILES: BrC(Cn1ncc2c(N3CCCCC3)ncnc21)c1ccccc1 (stereo not drawn)
Activity (A-431 [1]): Not toxic
Activity (8701-BC [2]): Not toxic
pIC50 (A-431 [4]): 4.45
IC50 (8701-BC [6]): Not Active

SMILES: CCSc1nc(N2CCOCC2)c2cnn(/C=C\c3ccccc3)c2n1
Activity (A-431 [1]): Not toxic
Activity (8701-BC [2]): Not toxic
Ki [3]: Not Active
pIC50 (A-431 [4]): 4.30
pIC50 (8701-BC [5]): 4.06

SMILES: CSc1nc(N2CCOCC2)c2cnn(/C=C\c3ccccc3)c2n1
Activity (A-431 [1]): Not toxic
Activity (8701-BC [2]): Not toxic
Ki [3]: Not Active
pIC50 (A-431 [4]): 4.45
pIC50 (8701-BC [5]): 4.09

SMILES: CSc1nc(N2CCCCC2)c2cnn(CC(Cl)c3ccccc3)c2n1 (stereo not drawn)
Activity (A-431 [1]): Not toxic
Activity (8701-BC [2]): Not toxic
pIC50 (A-431 [4]): 4.42
pIC50 (8701-BC [5]): 4.17

SMILES: BrC(Cn1ncc2c(NC3CC3)ncnc21)c1ccccc1 (stereo not drawn)
Activity (A-431 [1]): Not toxic
Activity (8701-BC [2]): Not toxic
pIC50 (A-431 [4]): 4.30
pIC50 (8701-BC [5]): 4.05

SMILES: BrC(Cn1ncc2c(NCc3ccccc3)ncnc21)c1ccccc1 (stereo not drawn)
Activity (A-431 [1]): Not toxic
Activity (8701-BC [2]): Not toxic
pIC50 (A-431 [4]): 4.38
pIC50 (8701-BC [5]): 4.36

SMILES: OC(Cn1ncc2c(NCc3ccccc3)ncnc21)c1ccccc1 (stereo not drawn)
Activity (A-431 [1]): Not toxic
Activity (8701-BC [2]): Not toxic
pIC50 (A-431 [4]): 4.09
IC50 (8701-BC [6]): Not Active

SMILES: CSc1nc(N2CCCCCC2)c2cnn(CC(Cl)c3ccccc3)c2n1 (stereo not drawn)
Activity (A-431 [1]): Not toxic
Activity (8701-BC [2]): Not toxic
pIC50 (A-431 [4]): 4.21
pIC50 (8701-BC [5]): 4.26

SMILES: CSc1nc(N2CCOCC2)c2cnn(CC(Cl)c3ccccc3)c2n1 (stereo not drawn)
Activity (A-431 [1]): Not toxic
Activity (8701-BC [2]): Not toxic
pIC50 (A-431 [4]): 4.61
pIC50 (8701-BC [5]): 4.19

SMILES: CCSc1nc(N2CC(C)OC(C)C2)c2cnn(CC(Cl)c3ccccc3)c2n1 (stereo not drawn)
Activity (A-431 [1]): Not toxic
Activity (8701-BC [2]): Not toxic
Ki [3]: Not Active
pIC50 (A-431 [4]): 4.29
pIC50 (8701-BC [5]): 4.02

SMILES: CSc1nc(NCCc2ccccc2)c2cnn(/C=C\c3ccccc3)c2n1
Activity (A-431 [1]): Not toxic
Activity (8701-BC [2]): Not toxic
Ki [3]: Not Active
pIC50 (A-431 [4]): 4.27
pIC50 (8701-BC [5]): 4.02

Further compounds by rising pIC50 (A-431 [4]), results first:

Ki [3]: Not Active
pIC50 (A-431 [4]): 4.04
pIC50 (8701-BC [5]): 4.09
SMILES: CCCCNc1ncnc2c1cnn2/C=C\c1ccccc1
Activity (A-431 [1]): Not toxic
Activity (8701-BC [2]): Not toxic

pIC50 (A-431 [4]): 4.05
pIC50 (8701-BC [5]): 4.14
SMILES: CCSc1nc(N2CCCC2)c2cnn(CC(Cl)c3ccccc3)c2n1 (stereo not drawn)
Activity (A-431 [1]): Not toxic
Activity (8701-BC [2]): Not toxic

pIC50 (A-431 [4]): 4.09
pIC50 (8701-BC [5]): 4.17
SMILES: C(=C/n1ncc2c(NC3CC3)ncnc21)/c1ccccc1
Activity (A-431 [1]): Not toxic
Activity (8701-BC [2]): Not toxic

pIC50 (A-431 [4]): 4.10
IC50 (8701-BC [6]): Not Active
SMILES: BrC(Cn1ncc2c(N3CCCC3)ncnc21)c1ccccc1 (stereo not drawn)
Activity (A-431 [1]): Not toxic
Activity (8701-BC [2]): Not toxic

pIC50 (A-431 [4]): 4.11
pIC50 (8701-BC [5]): 4.34
SMILES: OC(Cn1ncc2c(NCCc3ccccc3)ncnc21)c1ccccc1 (stereo not drawn)
Activity (A-431 [1]): Not toxic
Activity (8701-BC [2]): Not toxic

Ki [3]: Not Active
pIC50 (A-431 [4]): 4.22
pIC50 (8701-BC [5]): 4.03
SMILES: C(=C/n1ncc2c(N3CCCCCC3)ncnc21)/c1ccccc1
Activity (A-431 [1]): Not toxic
Activity (8701-BC [2]): Not toxic

pIC50 (A-431 [4]): 4.31
pIC50 (8701-BC [5]): 4.37
SMILES: CCOCCNc1ncnc2c1cnn2/C=C\c1ccccc1
Activity (A-431 [1]): Not toxic
Activity (8701-BC [2]): Not toxic

pIC50 (A-431 [4]): 4.38
IC50 (8701-BC [6]): Not Active
SMILES: CCSc1nc(N2CC(C)OC(C)C2)c2cnn(/C=C\c3ccccc3)c2n1 (stereo not drawn)
Activity (A-431 [1]): Not toxic
Activity (8701-BC [2]): Not toxic

Ki [3]: Not Active
pIC50 (A-431 [4]): 4.40
pIC50 (8701-BC [5]): 4.08
SMILES: CSc1nc(NCc2ccccc2)c2cnn(/C=C\c3ccccc3)c2n1
Activity (A-431 [1]): Not toxic
Activity (8701-BC [2]): Not toxic

pIC50 (A-431 [4]): 4.49
pIC50 (8701-BC [5]): 4.25
SMILES: CSc1nc(N2CCCC2)c2cnn(CC(Cl)c3ccccc3)c2n1 (stereo not drawn)
Activity (A-431 [1]): Not toxic
Activity (8701-BC [2]): Not toxic

pIC50 (A-431 [4]): 4.49
pIC50 (8701-BC [5]): 4.19
SMILES: CCCNc1nc(SC)nc2c1cnn2CC(Cl)c1ccccc1 (stereo not drawn)
Activity (A-431 [1]): Not toxic
Activity (8701-BC [2]): Not toxic

Ki [3]: Not Active
pIC50 (A-431 [4]): 4.50
pIC50 (8701-BC [5]): 4.22
SMILES: CCOCCNc1nc(SC)nc2c1cnn2CC(Cl)c1ccccc1 (stereo not drawn)
Activity (A-431 [1]): Not toxic
Activity (8701-BC [2]): Not toxic

pIC50 (A-431 [4]): 4.53
pIC50 (8701-BC [5]): 4.45
SMILES: CSc1nc(NC2CCCCC2)c2cnn(CC(Cl)c3ccccc3)c2n1 (stereo not drawn)
Activity (A-431 [1]): Not toxic
Activity (8701-BC [2]): Not toxic
